The source made the active and inactive calls. The rule behind the calls is not given here.
Assays:
Caco-2 = assay: Cytotoxicity against human Caco-2 cells assessed as effect on cell growth at 0.1 to 25 uM after 24 to 48 hrs by Hoechst 3342 staining-based imaging analysis; conditions: caco-2, 25 µM
How it was run: (§1)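 Human tumour lines (liver, colon, prostate, breast, lung) and resting normal diploid skin fibroblasts were grown per supplier guidance. 4×10³ cells/well attached for 24 h, then were exposed to increasing compound concentrations for 1 and 2 days. Cells were fixed in 4% paraformaldehyde, nuclei stained with Hoechst 3342, and counted by automated imaging from four pictures per well.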

HCT-116 = assay: Cytotoxicity against human HCT116 cells assessed as effect on cell growth at 0.1 to 25 uM after 24 to 48 hrs by Hoechst 3342 staining-based imaging analysis; conditions: hct-116, 25 µM; how it was run: as §1
[1] = Cytotoxicity against human HuH7 cells assessed as effect on cell growth at 0.1 to 25 uM after 24 to 48 hrs by Hoechst 3342 staining-based imaging analysis; conditions: huh-7, 25 µM; how it was run: as §1
[2] = Cytotoxicity against human NCI/ADR cells assessed as effect on cell growth at 0.1 to 25 uM after 24 to 48 hrs by Hoechst 3342 staining-based imaging analysis; how it was run: as §1
PC-3 = assay: Cytotoxicity against human PC3 cells assessed as effect on cell growth at 0.1 to 25 uM after 24 to 48 hrs by Hoechst 3342 staining-based imaging analysis; conditions: pc-3, 25 µM; how it was run: as §1
[3] = Cytotoxicity against human skin fibroblast assessed as effect on cell growth at 0.1 to 25 uM after 24 to 48 hrs by Hoechst 3342 staining-based imaging analysis; how it was run: as §1
Mus musculus [4] = assay: Immunostimulatory activity in BALB/c mouse assessed as increase in granulocyte count in peripheral blood at 100 ug, ip after 24 hrs; assay type: functional, organism-based
Mus musculus [5] = assay: Immunostimulatory activity in BALB/c mouse assessed as decrease in lymphocyte count in peripheral blood at 100 ug, ip after 24 hrs; assay type: functional, organism-based
Mus musculus [6] = assay: Immunostimulatory activity in BALB/c mouse assessed as influx of macrophages into peritoneal cavity at 100 ug, ip after 24 hrs; assay type: functional, organism-based
How it was run: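 Female BALB/c mice (6–8 weeks) got one ip injection of sample. Peritoneal cavity cells were collected and percentages of macrophages, lymphocytes and mast cells scored. Values are the mean of three independent experiments ± SD.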

Mus musculus [7] = assay: Immunostimulatory activity in BALB/c mouse assessed as induction of peripheral blood monocyte phagocytosis at 100 ug, ip after 24 hrs; assay type: functional, organism-based
How it was run: (§2)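 Female BALB/c mice (6–8 weeks) were injected ip with oligosaccharide 24 h before the test. Heparinised (5 IU/mL) orbital plexus blood was incubated with synthetic HEMA microspheres. Two smears from two parallel samples were stained with Accustain. Monocytes and granulocytes holding three or more particles were scored positive. Mean ± SD; P <0.05.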

Mus musculus [8] = assay: Immunostimulatory activity in BALB/c mouse assessed as induction of peripheral blood granulocyte phagocytosis at 100 ug, ip after 24 hrs; assay type: functional, organism-based; how it was run: as §2
Mus musculus [9] = assay: Immunostimulatory activity in BALB/c mouse assessed as induction of peritoneal macrophage phagocytosis at 100 ug, ip after 24 hrs; assay type: functional, organism-based
How it was run: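 Oligosaccharide was given ip to female BALB/c mice (6–8 weeks) 24 h before harvest. Peritoneal macrophages were isolated, diluted to 1×10⁷ in RPMI-1640 with 5% fetal calf serum, and incubated with HEMA microspheres. Smears were stained with Accustain, and phagocytosis was scored with differential counts; cells with three or more particles counted positive.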

Mus musculus [10] = species on record: Mus musculus; assay: Immunostimulatory activity in BALB/c mouse splenocytes assessed as induction of IL2 production at 100 ug after 72 hrs; assay type: functional, organism-based; conditions: Splenocyte
How it was run: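 Spleen cells came from female BALB/c mice (6–8 weeks) injected ip with oligosaccharide; controls were PBS-injected mice. Cells were plated at 2×10⁶/mL in RPMI-1640 with 5% FCS, with Concanavalin A added to positive-control wells. After 72 h at 37 °C and 5% CO₂, supernatant IL-2 was measured with a Quantikine mouse IL-2 kit. Mean of three independent experiments ± SD.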

OC[C@H]1O[C@@H](O[C@@H]2[C@@H](O)[C@H](O[C@@H]3[C@@H](O)[C@H](O[C@@H]4[C@@H](O)[C@H](O[C@@H]5[C@@H](O)[C@H](O[C@H]6[C@H](O)[C@@H](CO)OC(O)[C@H]6O)O[C@H](CO)[C@H]5O)O[C@H](CO)[C@H]4O)O[C@H](CO)[C@H]3O)O[C@H](CO)[C@H]2O)[C@H](O)[C@@H](O)[C@@H]1O (some centres not stated)
Activity (Caco-2): Non-toxic
Activity (HCT-116): Non-toxic
Activity [1]: Non-toxic
Activity [2]: Non-toxic
Activity (PC-3): Non-toxic
Activity [3]: Non-toxic
Activity (Mus musculus [4]): Active
Activity (Mus musculus [5]): Active
Activity (Mus musculus [6]): Active
Activity (Mus musculus [7]): Active
Activity (Mus musculus [8]): Active
Activity (Mus musculus [9]): Active

OC[C@H]1O[C@@H](O[C@@H]2[C@@H](O)[C@H](O[C@@H]3[C@@H](O)[C@H](O[C@@H]4[C@@H](O)[C@H](O[C@@H]5[C@@H](O)[C@H](O)O[C@H](CO)[C@H]5O)O[C@H](CO)[C@H]4O)O[C@H](CO)[C@H]3O)O[C@H](CO)[C@H]2O)[C@H](O)[C@@H](O)[C@@H]1O
Activity (Mus musculus [4]): Active
Activity (Mus musculus [5]): Active
Activity (Mus musculus [6]): Active
Activity (Mus musculus [7]): Active
Activity (Mus musculus [8]): Active
Activity (Mus musculus [9]): Active

OC[C@H]1O[C@@H](O[C@@H]2[C@@H](O)[C@H](O[C@@H]3[C@@H](O)[C@H](O[C@@H]4[C@@H](O)[C@H](O[C@H]5[C@H](O)[C@@H](CO)OC(O)[C@H]5O)O[C@H](CO)[C@H]4O)O[C@H](CO)[C@H]3O)O[C@H](CO)[C@H]2O)[C@H](O)[C@@H](O)[C@@H]1O (some centres not stated)
Activity (Caco-2): Non-toxic
Activity (HCT-116): Non-toxic
Activity [1]: Non-toxic
Activity [2]: Non-toxic
Activity (PC-3): Non-toxic
Activity [3]: Non-toxic
Activity (Mus musculus [4]): Active
Activity (Mus musculus [5]): Active
Activity (Mus musculus [6]): Active
Activity (Mus musculus [7]): Active
Activity (Mus musculus [8]): Active
Activity (Mus musculus [9]): Active
Activity (Mus musculus [10]): Active

OC[C@H]1O[C@@H](O[C@@H]2[C@@H](O)[C@H](O[C@@H]3[C@@H](O)[C@H](O[C@@H]4[C@@H](O)[C@H](O[C@@H]5[C@@H](O)[C@H](O[C@@H]6[C@@H](O)[C@H](O[C@@H]7[C@@H](O)[C@H](O)O[C@H](CO)[C@H]7O)O[C@H](CO)[C@H]6O)O[C@H](CO)[C@H]5O)O[C@H](CO)[C@H]4O)O[C@H](CO)[C@H]3O)O[C@H](CO)[C@H]2O)[C@H](O)[C@@H](O)[C@@H]1O
Activity (Mus musculus [4]): Active
Activity (Mus musculus [5]): Active
Activity (Mus musculus [6]): Active
Activity (Mus musculus [7]): Active
Activity (Mus musculus [8]): Active
Activity (Mus musculus [9]): Active

Reference: ChEMBL document CHEMBL1157669, “New oligo-beta-(1,3)-glucan derivatives as immunostimulating agents” (Bioorg Med Chem, 2010)
